Results: ChEMBL document CHEMBL1145966, “Orally active analogues of the dopaminergic prodrug 6-(N,N-di-n-propylamino)-3,4,5,6,7,8-hexahydro-2H-naphthalen-1-one: synthesis and pharmacological activity” (J Med Chem, 2003)

Each compound was assayed against D(2) dopamine receptor (Bos taurus, UniProt P20288) (assay: Binding affinity of compound for Dopamine receptor D2 using [3H]N-0437). Details: not given.
Sequence of D(2) dopamine receptor (P20288 whole entry): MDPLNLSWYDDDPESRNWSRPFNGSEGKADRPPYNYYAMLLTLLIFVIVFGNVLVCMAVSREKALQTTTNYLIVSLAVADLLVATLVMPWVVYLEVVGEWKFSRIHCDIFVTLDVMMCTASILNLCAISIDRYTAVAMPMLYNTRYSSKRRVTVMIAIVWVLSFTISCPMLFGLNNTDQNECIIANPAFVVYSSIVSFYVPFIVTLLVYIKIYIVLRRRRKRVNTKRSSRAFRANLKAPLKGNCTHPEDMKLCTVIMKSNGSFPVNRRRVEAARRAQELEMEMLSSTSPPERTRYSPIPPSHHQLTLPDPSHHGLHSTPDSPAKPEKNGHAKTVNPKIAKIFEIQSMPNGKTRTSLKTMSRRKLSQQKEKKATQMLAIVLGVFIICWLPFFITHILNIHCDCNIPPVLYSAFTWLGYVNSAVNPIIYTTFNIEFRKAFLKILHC

Row | Structure (SMILES) | Ki
1 | CCCN(CCC)[C@@H]1Cc2cccc(O)c2C[C@H]1C | 3 nM
2 | CCCN(CCc1cccs1)[C@H]1CCc2c(ccc(O)c2O)C1 (racemic) | 6 nM
3 | CCCN(CCc1cccs1)[C@H]1CCc2c(O)cccc2C1 (racemic) [ROTIGOTINE] | 15 nM

Each compound was assayed against D(1A) dopamine receptor (Bos taurus, UniProt Q95136) (assay: Binding affinity of compound for Dopamine receptor D1 using [3H]-SCH- 23390). Details: not given.
How it was run: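 Rat striatal membranes; inhibition of 0.20 nM [3H]SCH23390 binding at D1 sites, following Hyttel et al. Ki in nM, n = 3, SEM < 10%.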

Sequence of D(1A) dopamine receptor (Q95136 whole entry): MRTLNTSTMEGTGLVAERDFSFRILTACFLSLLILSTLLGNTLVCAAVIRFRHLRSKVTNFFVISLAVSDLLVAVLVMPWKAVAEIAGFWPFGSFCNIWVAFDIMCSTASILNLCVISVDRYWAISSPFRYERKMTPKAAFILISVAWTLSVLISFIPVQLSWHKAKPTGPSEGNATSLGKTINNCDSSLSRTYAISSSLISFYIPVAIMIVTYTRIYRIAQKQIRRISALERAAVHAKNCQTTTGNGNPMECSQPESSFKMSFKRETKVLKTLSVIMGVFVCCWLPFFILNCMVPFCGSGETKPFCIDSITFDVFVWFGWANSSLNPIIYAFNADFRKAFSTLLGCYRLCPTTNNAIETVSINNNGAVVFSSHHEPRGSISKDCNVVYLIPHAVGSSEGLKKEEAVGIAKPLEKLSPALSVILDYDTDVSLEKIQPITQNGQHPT

Row | Structure (SMILES) | Ki
4 | CCCN(CCC)[C@@H]1Cc2cccc(O)c2C[C@H]1C | 1.1 nM
5 | CCCN(CCc1cccs1)[C@H]1CCc2c(ccc(O)c2O)C1 (racemic) | 110 nM
6 | CCCN(CCc1cccs1)[C@H]1CCc2c(O)cccc2C1 (racemic) [ROTIGOTINE] | 500 nM

These compounds were tested on Rattus norvegicus (assay: Total full contralateral turn in rat was observed at a dose of 0.1 mg kg-1 administered perorally). Details: route oral.
Type: functional

Row | Structure (SMILES) | Total turns
7 | CCCN(CCc1cccs1)C1CCC2=C(CCCC2=O)C1 (racemic) | 262
8 | CCCN(C)C1CCC2=C(CCCC2=O)C1 (racemic) | 2928
9 | CCCN(CCC)[C@H]1CCC2=C(CCCC2=O)C1 (racemic) | 2312
10 | CCCN(CC)C1CCC2=C(CCCC2=O)C1 (racemic) | 4840
11 | C#CCN(C)C1CCC2=C(CCCC2=O)C1 (racemic) | 713

Each compound was assayed on Rattus norvegicus (assay: Total full contralateral turn in rat was observed at a dose of 0.3 mg kg-1 administered perorally). Details: route oral.
Type: functional

Row | Structure (SMILES) | Total turns
12 | CCCN(CCCF)C1CCC2=C(CCCC2=O)C1 (racemic) | 5194
13 | CCCN(CCC)C1CCC2=C(C1)CC(C)(C)CC2=O (racemic) | 23
14 | CCCN(C)C1CCC2=C(CCCC2=O)C1 (racemic) | 5740
15 | CCCN(CCC)[C@H]1CCC2=C(CCCC2=O)C1 (racemic) | 5354
16 | CCCN(CC)C1CCC2=C(CCCC2=O)C1 (racemic) | 8901
17 | C#CCN(C)C1CCC2=C(CCCC2=O)C1 (racemic) | 513

What follows are compounds tested on Rattus norvegicus (assay: Total full contralateral turn in rat was observed at a dose of 1.0 mg kg-1 administered perorally). Details: route oral.
Type: functional

Row | Structure (SMILES) | Total turns
18 | CCCN(CCCF)C1CCC2=C(CCCC2=O)C1 (racemic) | 7540
19 | CCCN(CCc1cccs1)C1CCC2=C(CCCC2=O)C1 (racemic) | 503
20 | CCCN(CCC)C1CCC2=C(C1)CC(C)(C)CC2=O (racemic) | 204
21 | CCCN(CCC)[C@H]1CCC2=C(CCCC2=O)C1 (racemic) | 8787
